Measurements from the M2OR odorant receptor database.

Legend:
Settings in all cases: stereoisomer not certain
UniProt Q8VGM2 = molecular target: T1, UniProt Q8VGM2
T1 sequence (whole entry): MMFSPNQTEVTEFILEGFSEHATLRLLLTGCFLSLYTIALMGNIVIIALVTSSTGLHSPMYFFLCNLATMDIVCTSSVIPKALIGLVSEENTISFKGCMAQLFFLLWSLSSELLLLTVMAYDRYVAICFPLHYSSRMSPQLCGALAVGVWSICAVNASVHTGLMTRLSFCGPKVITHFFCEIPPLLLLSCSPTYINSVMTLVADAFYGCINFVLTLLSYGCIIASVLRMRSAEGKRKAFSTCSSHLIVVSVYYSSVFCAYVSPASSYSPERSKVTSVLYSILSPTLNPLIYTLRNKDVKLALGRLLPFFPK
Procedure, shortened: (§1)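 Assay methods differ from source to source, frequently being transient luciferase assays in mammalian cell lines. For each receptor–molecule pair, the label responsive (active) applies when the original authors judged the measured signal statistically different from baseline, and non-responsive (inactive) applies otherwise.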

UniProt Q8VGP6 = molecular target: T2, UniProt Q8VGP6
T2 sequence (whole entry): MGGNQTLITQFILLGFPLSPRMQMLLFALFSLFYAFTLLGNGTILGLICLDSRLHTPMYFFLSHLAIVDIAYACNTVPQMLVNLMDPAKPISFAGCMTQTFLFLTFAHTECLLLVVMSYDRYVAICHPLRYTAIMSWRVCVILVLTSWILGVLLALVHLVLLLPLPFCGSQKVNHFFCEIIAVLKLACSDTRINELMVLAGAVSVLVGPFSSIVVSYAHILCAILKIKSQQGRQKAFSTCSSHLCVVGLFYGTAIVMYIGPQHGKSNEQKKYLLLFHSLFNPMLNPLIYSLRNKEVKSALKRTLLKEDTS
Procedure, shortened: as §1

UniProt Q8VGQ3 = molecular target: T3, UniProt Q8VGQ3
T3 sequence (whole entry): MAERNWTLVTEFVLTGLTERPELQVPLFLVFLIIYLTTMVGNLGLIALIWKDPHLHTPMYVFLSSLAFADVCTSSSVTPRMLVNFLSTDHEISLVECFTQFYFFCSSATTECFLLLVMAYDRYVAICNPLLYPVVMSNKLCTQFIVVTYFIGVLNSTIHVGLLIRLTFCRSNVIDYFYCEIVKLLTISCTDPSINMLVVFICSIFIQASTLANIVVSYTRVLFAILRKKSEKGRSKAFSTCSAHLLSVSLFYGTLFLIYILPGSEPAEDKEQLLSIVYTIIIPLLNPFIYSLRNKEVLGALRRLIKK
Procedure, shortened: as §1

UniProt Q8VGT4 = molecular target: T4, UniProt Q8VGT4
T4 sequence (whole entry): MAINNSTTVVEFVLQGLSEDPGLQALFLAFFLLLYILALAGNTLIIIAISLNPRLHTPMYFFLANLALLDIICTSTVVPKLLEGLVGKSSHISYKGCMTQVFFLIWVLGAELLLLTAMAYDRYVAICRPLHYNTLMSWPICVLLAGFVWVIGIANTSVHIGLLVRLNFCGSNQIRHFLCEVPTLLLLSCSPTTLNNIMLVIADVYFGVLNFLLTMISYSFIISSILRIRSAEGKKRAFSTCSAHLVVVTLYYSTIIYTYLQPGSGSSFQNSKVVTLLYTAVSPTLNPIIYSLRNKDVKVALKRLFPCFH
Procedure, shortened: as §1

UniProt Q8VGU3 = molecular target: T5, UniProt Q8VGU3
T5 sequence (whole entry): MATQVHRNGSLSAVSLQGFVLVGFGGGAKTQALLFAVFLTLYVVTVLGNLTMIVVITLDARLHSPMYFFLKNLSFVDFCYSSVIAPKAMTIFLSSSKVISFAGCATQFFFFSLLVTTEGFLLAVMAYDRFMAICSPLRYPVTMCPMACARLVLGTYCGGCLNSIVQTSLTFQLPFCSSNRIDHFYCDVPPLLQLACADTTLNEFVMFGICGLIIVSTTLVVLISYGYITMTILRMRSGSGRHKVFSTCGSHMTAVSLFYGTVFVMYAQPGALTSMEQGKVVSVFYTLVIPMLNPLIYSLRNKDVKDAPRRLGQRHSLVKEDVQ
Procedure, shortened: as §1

UniProt Q8VGV1 = molecular target: T6, UniProt Q8VGV1
T6 sequence (whole entry): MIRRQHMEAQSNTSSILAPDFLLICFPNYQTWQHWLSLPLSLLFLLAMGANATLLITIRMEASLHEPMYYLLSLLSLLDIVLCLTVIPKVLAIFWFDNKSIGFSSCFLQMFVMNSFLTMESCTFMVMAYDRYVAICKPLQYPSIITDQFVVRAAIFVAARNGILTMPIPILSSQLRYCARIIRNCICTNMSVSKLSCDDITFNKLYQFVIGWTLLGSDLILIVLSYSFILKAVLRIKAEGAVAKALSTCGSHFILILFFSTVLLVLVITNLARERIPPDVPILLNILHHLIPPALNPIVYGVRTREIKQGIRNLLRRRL
Procedure, shortened: as §1

UniProt Q8VGV7 = molecular target: T7, UniProt Q8VGV7
T7 sequence (whole entry): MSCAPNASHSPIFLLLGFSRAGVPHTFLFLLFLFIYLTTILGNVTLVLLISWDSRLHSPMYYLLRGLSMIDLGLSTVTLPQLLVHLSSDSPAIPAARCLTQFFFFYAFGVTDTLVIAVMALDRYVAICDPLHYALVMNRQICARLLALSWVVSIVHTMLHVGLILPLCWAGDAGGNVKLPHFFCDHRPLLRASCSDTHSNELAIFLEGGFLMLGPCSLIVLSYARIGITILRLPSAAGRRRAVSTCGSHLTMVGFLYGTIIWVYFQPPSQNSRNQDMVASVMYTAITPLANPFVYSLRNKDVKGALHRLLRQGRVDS
Procedure, shortened: as §1

UniProt Q8VGX3 = molecular target: T8, UniProt Q8VGX3
T8 sequence (whole entry): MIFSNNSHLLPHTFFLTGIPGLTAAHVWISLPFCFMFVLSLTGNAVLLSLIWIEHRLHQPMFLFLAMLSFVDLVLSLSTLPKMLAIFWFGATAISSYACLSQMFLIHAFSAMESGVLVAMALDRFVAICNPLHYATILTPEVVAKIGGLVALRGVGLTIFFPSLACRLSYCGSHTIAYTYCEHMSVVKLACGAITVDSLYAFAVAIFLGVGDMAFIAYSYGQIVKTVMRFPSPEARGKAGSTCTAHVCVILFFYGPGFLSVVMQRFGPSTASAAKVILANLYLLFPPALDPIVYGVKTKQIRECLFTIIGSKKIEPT
Procedure, shortened: as §1

UniProt Q8VGX5 = molecular target: T9, UniProt Q8VGX5
T9 sequence (whole entry): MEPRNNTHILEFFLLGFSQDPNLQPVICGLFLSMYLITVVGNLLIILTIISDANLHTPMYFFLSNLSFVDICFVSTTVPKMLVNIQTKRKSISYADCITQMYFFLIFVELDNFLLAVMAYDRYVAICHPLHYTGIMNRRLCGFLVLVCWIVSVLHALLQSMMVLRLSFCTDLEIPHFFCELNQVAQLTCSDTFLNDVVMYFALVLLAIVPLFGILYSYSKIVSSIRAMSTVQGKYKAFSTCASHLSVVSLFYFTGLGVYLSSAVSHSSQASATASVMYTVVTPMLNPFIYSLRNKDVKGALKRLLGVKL
Procedure, shortened: as §1

SMILES	odorant receptor agonist call (UniProt Q8VGM2)	odorant receptor agonist call (UniProt Q8VGP6)	odorant receptor agonist call (UniProt Q8VGQ3)	odorant receptor agonist call (UniProt Q8VGT4)	odorant receptor agonist call (UniProt Q8VGU3)	odorant receptor agonist call (UniProt Q8VGV1)	odorant receptor agonist call (UniProt Q8VGV7)	odorant receptor agonist call (UniProt Q8VGX3)	odorant receptor agonist call (UniProt Q8VGX5)
CC(=O)OCC=C(C)C	inactive	inactive	inactive	inactive	inactive	inactive	inactive	inactive	active
CC(=O)OCc1ccccc1	inactive	active	inactive	inactive	inactive	inactive	inactive	inactive	active
CC(CC=O)CCCC(C)(C)O (stereo not given)	–	–	–	–	inactive	–	inactive	inactive	inactive
CCC(C)O (stereo not given)	–	–	–	–	inactive	–	inactive	inactive	inactive
CCCCCOC(=O)CCC	–	–	–	–	inactive	–	inactive	inactive	inactive
CCc1occc(=O)c1O	–	–	–	–	inactive	–	inactive	inactive	active
CCCC(C)C(=O)OCC (stereo not given)	–	–	–	–	inactive	–	inactive	inactive	inactive
CCCCCCCCOC=O	–	–	–	–	inactive	–	inactive	inactive	inactive
CCC=CCCC=CC=O	–	–	–	–	inactive	–	inactive	inactive	inactive
CCCCCCC(=O)OCCCC	–	–	–	–	inactive	–	inactive	inactive	inactive
CCOC(=O)CC(C)C	–	–	–	–	inactive	–	inactive	inactive	inactive
Cc1c(C)c(C)c(C=O)c(C)c1C	–	–	–	–	inactive	–	inactive	inactive	inactive
OCCCCCCCCCO	–	–	–	–	inactive	–	inactive	inactive	inactive
CC(=O)OC1(C)CCC23CC1C(C)(C)C2CCC3C (stereo not given)	–	–	–	–	active	–	inactive	inactive	inactive
CCCCCC=CCCC=O	–	–	–	–	inactive	–	inactive	inactive	inactive
